Type in all cases: functional
Assay [1] has as its system PC-3. Kind of assay: Cytotoxicity against human PC3 cells assessed as cell viability ratio at 10 uM after 24 hrs by MTT assay relative to control. An outline of the steps: (§1)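 Adherent lines in DMEM plus 10% FBS and penicillin-streptomycin, 37 °C, 5% CO2, lifted with Accutase. Seeded at 500–10,000 cells/well and rested 15 h. Compounds from 10 mM DMSO stocks dosed at 10 µM final, 1% DMSO final, n = 5, for 24 h. Medium then swapped for 1 mg/ml MTT in phenol-red-free medium for 3 h at 37 °C. Formazan dissolved in DMSO, OD read at 550 nm. Viability normalised to 1% DMSO vehicle control.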
(In general: Formazan colour is commonly taken as a measure of viable cells.)

In assay [2] the test system is HeLa. Kind of assay: Cytotoxicity against human HeLa cells assessed as cell viability ratio at 10 uM after 24 hrs by MTT assay relative to control. The method, boiled down:
as §1

The test system of assay [3] is Jurkat. The assay can be described thus: Cytotoxicity against human Jurkat cells assessed as cell viability ratio at 10 uM after 24 hrs by MTT assay relative to control. The method, boiled down:
(§2)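 Suspension lines grown in α-MEM plus 10% FBS and penicillin-streptomycin, 37 °C, 5% CO2. Seeded at 30,000 cells/well in phenol-red-free α-MEM and rested 15 h. Exposed to 10 µM, or 2 µM in the lower-dose repeat, at 1% DMSO final for 24 h. 5 mg/ml MTT added directly for 3 h at 37 °C. Plates spun, formazan dissolved in DMSO, OD read at 550 nm. Viability relative to vehicle.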

Assay [4] deals with SJSA-1. The assay can be described thus: Cytotoxicity against human SJSA1 cells assessed as cell viability ratio at 10 uM after 24 hrs by MTT assay relative to control. The method, boiled down:
as §1

The subject of assay [5] is SK-MEL-2. Kind of assay: Cytotoxicity against human SK-MEL-2 cells assessed as cell viability ratio at 10 uM after 24 hrs by MTT assay relative to control. The method, boiled down: as §1
For assay [6], the system named is A549. Kind of assay: Cytotoxicity against human A549 cells assessed as cell viability ratio at 10 uM after 24 hrs by MTT assay relative to control. The method, boiled down:
as §1

The subject of assay [7] is HCT-116. The assay can be described thus: Cytotoxicity against human HCT116 cells assessed as cell viability ratio at 10 uM after 24 hrs by MTT assay relative to control.
Assay [8] concerns SK-N-MC. Kind of assay: Cytotoxicity against human SK-N-MC cells assessed as cell viability ratio at 10 uM after 24 hrs by MTT assay relative to control. An outline of the steps: as §1
Assay [9] has as its system MDA-MB-231. The assay can be described thus: Cytotoxicity against human MDA-MB-231 cells assessed as cell viability ratio at 10 uM after 24 hrs by MTT assay relative to control. An outline of the steps: as §1
Assay [10] deals with JeKo-1. Kind of assay: Cytotoxicity against human JeKo1 cells assessed as cell viability ratio at 10 uM after 24 hrs by MTT assay relative to control. An outline of the steps:
as §2

Assay [11] deals with A549. The assay can be described thus: Cytotoxicity against human A549 cells assessed as cell viability after 24 hrs by MTT assay. The conditions noted are these: A549, 24 h, read-out: LC50 (the source's name). The method, boiled down:
(§3)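 Adherent cells grown in DMEM with 10% FBS and penicillin-streptomycin, dissociated with Accutase, seeded at 500–10,000 cells/well and held 15 h before treatment. Compounds diluted from 10 mM DMSO stocks, final 1% DMSO, for 24 h at 37 °C, 5% CO2. Medium replaced with 1 mg/ml MTT for 3 h, formazan dissolved in DMSO, OD 550 nm. LC50 from dose-response curves normalized to 1% DMSO vehicle.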

The subject of assay [12] is MDA-MB-231. Kind of assay: Cytotoxicity against human MDA-MB-231 cells assessed as cell viability after 24 hrs by MTT assay. The conditions noted are these: MDA-MB-231, 24 h, read-out: LC50 (the source's name). The method, boiled down: as §3
For assay [13], the system named is SK-MEL-2. Kind of assay: Cytotoxicity against human SK-MEL-2 cells assessed as cell viability at 10 uM after 24 hrs by MTT assay relative to control. The note with it: SK-MEL-2, 24 h, read-out: Activity. An outline of the steps: as §1
The test system of assay [14] is JeKo-1. Kind of assay: Cytotoxicity against human JeKo1 cells assessed as cell viability after 24 hrs by MTT assay. The note with it: JeKo-1, 24 h, read-out: LC50 (the source's name). The method, boiled down:
(§4)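 Suspension cells grown in α-MEM with 10% FBS and penicillin-streptomycin, seeded at 30,000 cells/well in phenol red-free medium and held 15 h before treatment. Compounds diluted from 10 mM DMSO stocks, final 1% DMSO, for 24 h. MTT (5 mg/ml stock) added directly for 3 h at 37 °C, then centrifugation, DMSO solubilization, OD 550 nm. LC50 from dose-response curves normalized to vehicle.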

The subject of assay [15] is Jurkat. The assay can be described thus: Cytotoxicity against human Jurkat cells assessed as cell viability after 24 hrs by MTT assay. The note with it: read-out: LC50 (the source's name). The method, boiled down:
as §4

The test system of assay [16] is Jurkat. Kind of assay: Cytotoxicity against human Jurkat cells assessed as cell viability at 10 uM after 24 hrs by MTT assay relative to control. The note with it: read-out: Activity. An outline of the steps:
as §2

Assay [17] concerns HCT-116. Kind of assay: Cytotoxicity against human HCT116 cells assessed as cell viability after 24 hrs by MTT assay. The conditions noted are these: HCT-116, 24 h, read-out: LC50 (the source's name). The method, boiled down:
as §3

Assay [18] concerns HeLa. The assay can be described thus: Cytotoxicity against human HeLa cells assessed as cell viability after 24 hrs by MTT assay. The conditions noted are these: read-out: LC50 (the source's name). An outline of the steps: as §3
Assay [19] deals with SK-MEL-2. Kind of assay: Cytotoxicity against human SK-MEL-2 cells assessed as cell viability after 24 hrs by MTT assay. The conditions noted are these: SK-MEL-2, 24 h, read-out: LC50 (the source's name). An outline of the steps:
as §3

Assay [20] has as its system JeKo-1. The assay can be described thus: Cytotoxicity against human JeKo1 cells assessed as cell viability at 2 uM after 24 hrs by MTT assay relative to control. The conditions noted are these: JeKo-1, 24 h, read-out: Activity. The method, boiled down:
as §2

Assay [21] concerns HeLa. Kind of assay: Cytotoxicity against human HeLa cells assessed as cell viability at 10 uM after 24 hrs by MTT assay relative to control. The conditions noted are these: read-out: Activity. The method, boiled down: as §1
For assay [22], the system named is HCT-116. The assay can be described thus: Cytotoxicity against human HCT116 cells assessed as cell viability at 10 uM after 24 hrs by MTT assay relative to control. The note with it: HCT-116, 24 h, read-out: Activity. An outline of the steps:
as §1

For assay [23], the system named is Jurkat. Kind of assay: Cytotoxicity against human Jurkat cells assessed as cell viability at 2 uM after 24 hrs by MTT assay relative to control. The conditions noted are these: read-out: Activity. The method, boiled down: as §2
Assay [24] has as its system SJSA-1. The assay can be described thus: Cytotoxicity against human SJSA1 cells assessed as cell viability after 24 hrs by MTT assay. The note with it: SJSA-1, 24 h, read-out: LC50 (the source's name). An outline of the steps:
as §3

Assay [25] concerns SJSA-1. The assay can be described thus: Cytotoxicity against human SJSA1 cells assessed as cell viability at 10 uM after 24 hrs by MTT assay relative to control. The conditions noted are these: SJSA-1, 24 h, read-out: Activity. An outline of the steps:
as §1

Assay [26] relates to MDA-MB-231. Kind of assay: Cytotoxicity against human MDA-MB-231 cells assessed as cell viability at 10 uM after 24 hrs by MTT assay relative to control. The note with it: MDA-MB-231, 24 h, read-out: Activity. An outline of the steps:
as §1

The test system of assay [27] is PC-3. The assay can be described thus: Cytotoxicity against human PC3 cells assessed as cell viability after 24 hrs by MTT assay. The note with it: PC-3, 24 h, read-out: LC50 (the source's name). An outline of the steps: as §3
Assay [28] deals with SK-N-MC. Kind of assay: Cytotoxicity against human SK-N-MC cells assessed as cell viability at 10 uM after 24 hrs by MTT assay relative to control. The note with it: read-out: Activity. An outline of the steps: as §1
Assay [29] concerns PC-3. Kind of assay: Cytotoxicity against human PC3 cells assessed as cell viability at 10 uM after 24 hrs by MTT assay relative to control. The note with it: PC-3, 24 h, read-out: Activity. The method, boiled down: as §1
Assay [30] deals with A549. Kind of assay: Cytotoxicity against human A549 cells assessed as cell viability at 10 uM after 24 hrs by MTT assay relative to control. The note with it: A549, 24 h, read-out: Activity. An outline of the steps: as §1
Assay [31] concerns JeKo-1. The assay can be described thus: Cytotoxicity against human JeKo1 cells assessed as cell viability at 10 uM after 24 hrs by MTT assay relative to control. The note with it: JeKo-1, 24 h, read-out: Activity. An outline of the steps:
as §2

Assay [32] has as its system SK-N-MC. The assay can be described thus: Cytotoxicity against human SK-N-MC cells assessed as cell viability after 24 hrs by MTT assay. The note with it: read-out: LC50 (the source's name). An outline of the steps:
as §3

As for `C=C1C(=O)O[C@@H]2[C@H]3O[C@]3(C)CC/C=C(\CO)CC[C@@H]12`, the “fold change (FC)” value in assay [1] is recorded as 1; in assay [2], 0.3; in [3], 1; in assay [4] it was 0.9; in assay [5], 1; in [6], 0.9. The “fold change (FC)” value in assay [7] turned out to be 0.9; in assay [8], 1; in assay [9], 1; in assay [10], 1.
In the case of `C=C1C(=O)O[C@@H]2[C@H]3O[C@]3(C)CC/C=C(\C)[C@@H](O)C[C@@H]12`, the “fold change (FC)” value in [1] was 1; in assay [2], 0.2; in assay [3], 1; in assay [4], 0.9; in [5] it was 1; in [6], 1. Moreover, the “fold change (FC)” value is 1 in [7], 1 in assay [8], 0.9 in assay [9] and 1 in [10].
For the compound `C=C1C(=O)O[C@@H]2[C@H]3O[C@]3(C)CC/C=C(/COC(=O)Nc3cc(C(F)(F)F)cc(C(F)(F)F)c3)CC[C@@H]12`, the CC50 came out at 5.5 µM in assay [11]; 6.1 µM in assay [12]; 3.4 µM in [14]; 3.3 µM in assay [15]; 5.9 µM in assay [17]; 1.5 µM in assay [18]. The CC50 in assay [19] turned out to be 4.3 µM; in [24], 9.2 µM; in [27], 5.5 µM; in assay [32], 0.6 µM. In addition, the viability at 10 µM in [13] amounted to 25.7%; in [16], 0%; in assay [21], 3.8%; in assay [22], 3.9%; in [25] it was 23.3%; in assay [26] it was 5.5%. For the same compound, the viability at 10 µM in assay [28] is 2.1%; in assay [29] it was 13.7%; in assay [30], 25.1%; in assay [31], -1.8%. The viability at 2 µM in [20] was found to be 71.5%; in assay [23], 74.9%.

The values above are taken from ChEMBL document CHEMBL4219033, “Anticancer activity profiling of parthenolide analogs generated via P450-mediated chemoenzymatic synthesis” (2018).
